According to ChEMBL document CHEMBL4130623, “Discovery of Highly Potent Pinanamine-Based Inhibitors against Amantadine- and Oseltamivir-Resistant Influenza A Viruses” (J Med Chem, 2018):
Activity calls are given as the source filed them. No cut-off for these calls is given here.

Key:
[1] = system: Influenza A virus (A/Puerto Rico/8/1934(H1N1)); assay: Antiviral activity against Influenza A virus (A/PR/8/34 (H1N1)(NA-H274Y)) infected in MDCK cells assessed as reduction in virus-induced cytopathic effect after 48 hrs by microscopic analysis; format: functional, organism-based
In short: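 MDCK monolayers (5×10^4 cells/well, grown 24 h) were rinsed twice, infected with 100 TCID50 virus for 2 h at 37 °C in 5% CO2, and the inoculum was removed. Two-fold serial compound dilutions in DMEM with 1.5 µg/mL trypsin were added and incubated 48 h at 34 °C. CPE percentage was scored by microscope and EC50 fitted by non-linear regression.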

[2] = system: Matrix protein 2 (Influenza A virus (A/Udorn/307/1972(H3N2))), P0DOF8 [S31N]; assay: Inhibition of Influenza A virus AM2 S31N mutant expressed in Xenopus laevis frog oocytes assessed as maximum reduction in channel current at 100 uM at pH 5.5 after 2 mins by TEVC assay; format: cell-based
In short: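 Xenopus laevis oocytes were microinjected with RNA expressing A/M2 S31N. Compound was applied for 2 min at pH 5.5 and the percentage inhibition of M2 current was recorded by two-electrode voltage clamp. Each measurement was repeated twice with different cells.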

| Structure (SMILES) | EC50 [1] [µM] | inhibition [2] |
| --- | --- | --- |
| C[C@@H]1C2CC(C[C@H]1NCc1sccc1C1CC1)C2(C)C (single isomer, unassigned) | 6.85 | inactive |
| NC12CC3CC(CC(C3)C1)C2 [AMANTADINE] | > 100 | – |
| CCOC(=O)C1=C[C@@H](OC(CC)CC)[C@H](NC(C)=O)[C@@H](N)C1 [OSELTAMIVIR] | > 10 | – |
